Measurements as given in ChEMBL document CHEMBL3351723, “New derivatives of lupane triterpenoids disturb breast cancer mitochondria and induce cell death” (Bioorg Med Chem, 2014).
The source made the active and inactive calls. The rule behind the calls is not given here.

What was measured:
Liver microsome [1] = experiment: Induction of mitochondrial function disruption in Wistar Han rat liver mitochondria energized with succinate assessed as respiratory control ratio measured at 0.067 ug/mg of protein (reference value: 4.1 +/- 0.5 no_unit); type: functional
Hs-578T [2] = experiment: Induction of apoptosis in human Hs578T cells assessed as increase in cyclophilin D protein at 1 ug/ml after 24 hrs by Western blot analysis; type: functional, cell-based
Outline: (§1)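 About 1.0×10^6 attached and floating HS578T cells, treated 24 h at 1 μg/ml, were lysed in HEPES/sucrose buffer with DTT, PMSF and protease inhibitors. Extracts were stored at -80°C, then p53 and cyclophilin D were semi-quantified by Western blot. Six experiments, mean ± SEM.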

Hs-578T [3] = experiment: Effect on Bax protein level in human Hs578T cells at 1 ug/ml after 24 hrs by Western blot analysis; type: functional, cell-based
Hs-578T [4] = experiment: Induction of apoptosis in human Hs578T cells assessed as increase in caspase 3 like activity at 1 ug/ml after 24 hrs; type: functional, cell-based
Hs-578T [5] = experiment: Cytotoxicity against human Hs578T cells at 0.125 to 2 ug/ml incubated for 6 hrs folowed by drug wash out and fresh medium addition and measured 5 days after wash out; type: functional, cell-based
Liver microsome [6] = experiment: Induction of mitochondrial function disruption in Wistar Han rat liver mitochondria energized with succinate assessed as adenosine diphosphate/O ratio measured at 0.067 ug/mg of protein (reference value: 2.3 +/- 0.2 no_unit); type: functional
Liver microsome [7] = experiment: Induction of mitochondrial function disruption in Wistar Han rat liver mitochondria energized with succinate assessed as respiratory control ratio measured at 1.333 ug/mg of protein (reference value: 4.1 +/- 0.5 no_unit); type: functional
Liver microsome [8] = experiment: Induction of mitochondrial function disruption in Wistar Han rat liver mitochondria energized with succinate assessed as adenosine diphosphate/O ratio measured at 0.133 ug/mg of protein (reference value: 2.3 +/- 0.2 no_unit); type: functional
Liver microsome [9] = experiment: Induction of mitochondrial function disruption in Wistar Han rat liver mitochondria energized with succinate assessed as State-4 level per mg of protein measured at 0.133 ug/mg of protein (reference value: 33.5 +/- 7.5 nmol/mg protein/min); type: functional
Hs-578T [10] = experiment: Effect on Bcl2 protein level in human Hs578T cells at 1 ug/ml after 24 hrs by Western blot analysis; type: functional, cell-based
[11] = Cell cycle arrest against human Hs578T cells assessed as decrease in cells at S phase at 0.5 ug/ml after 24 to 48 hrs by propidium iodide staining based flow cytometry; type: functional; settings: Hs-578T
Outline: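 Log-phase Hs578T cells exposed 24 and 48 h to 0.5 μg/ml. Adherent plus floating cells fixed in cold 70% ethanol, kept overnight at -20°C, washed into PBS-T (132 mM NaCl, 4 mM KCl, 1.2 mM NaH2PO4, 0.1% Tween). Treated with 20 μg/ml RNase for 45 min at 37°C, then propidium iodide for 30 min at 37°C. Phase percentages read by flow cytometry. Mean ± SEM, 5 experiments.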

Liver microsome [12] = experiment: Induction of mitochondrial function disruption in Wistar Han rat liver mitochondria energized with succinate assessed as State-3 level per mg of protein measured at 1.333 ug/mg of protein (reference value: 130.8 +/- 24.1 nmol/mg protein/min); type: functional
Liver microsome [13] = experiment: Induction of mitochondrial function disruption in Wistar Han rat liver mitochondria energized with succinate assessed as State-3 level per mg of protein measured at 0.667 ug/mg of protein (reference value: 130.8 +/- 24.1 nmol/mg protein/min); type: functional
MDA-MB-231 = experiment: Cytotoxicity against human MDA-MB-231 cells assessed as reduction in cell number in glucose-free, galactose/glutamine medium after 3 to 5 days; type: functional, cell-based
Outline: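 Cells grown in glucose-free DMEM with galactose (1.8 g/L), L-glutamine (0.584 g/L), pyruvate and 10% FBS, forcing ATP from oxidative phosphorylation. Exposed to a dose range for 1, 3 and 5 days. Cell number read by sulforhodamine B and expressed as % of control. Mean ± SEM, 5 experiments.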

Liver microsome [14] = experiment: Induction of mitochondrial function disruption in Wistar Han rat liver mitochondria energized with succinate assessed as adenosine diphosphate/O ratio measured at 0.333 ug/mg of protein (reference value: 2.3 +/- 0.2 no_unit); type: functional
Liver microsome [15] = experiment: Induction of mitochondrial function disruption in Wistar Han rat liver mitochondria energized with succinate assessed as State-4 level per mg of protein measured at 1.333 ug/mg of protein (reference value: 33.5 +/- 7.5 nmol/mg protein/min); type: functional
Hs-578T [16] = experiment: Induction of apoptosis in human Hs578T cells assessed as increase in p53 protein at 1 ug/ml after 24 hrs by Western blot analysis; type: functional, cell-based; outline: as §1
Liver microsome [17] = experiment: Induction of mitochondrial function disruption in Wistar Han rat liver mitochondria energized with succinate assessed as State-3 level per mg of protein measured at 0.333 ug/mg of protein (reference value: 130.8 +/- 24.1 nmol/mg protein/min); type: functional
[18] = Induction of mitochondrial permeability transition pore in Wistar Han rat liver mitochondria assessed as mitochondrial swelling by spectrophotometry; type: functional
Outline: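 Isolated rat liver mitochondria were energized with succinate plus rotenone and pre-incubated with compound at 0.07–1.33 µg/mg protein. MPT was then triggered by one Ca2+ pulse of 40 nmol/mg protein. Swelling was followed as pseudo-absorbance at 540 nm, and amplitude is basal minus the reading 600 s after Ca2+. Cyclosporin A at 1 µM was the reference, with 6 preparations.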

Liver microsome [19] = experiment: Induction of mitochondrial function disruption in Wistar Han rat liver mitochondria energized with succinate assessed as adenosine diphosphate/O ratio measured at 1.333 ug/mg of protein (reference value: 2.3 +/- 0.2 no_unit); type: functional
Liver microsome [20] = experiment: Induction of mitochondrial permeability transition pore in Wistar Han rat liver mitochondria assessed as mitochondrial swelling by spectrophotometry relative to control
[21] = Induction of apoptosis in human Hs578T cells assessed as distribution of mitochondrial polarization and morphology at 0.25 ug/ml after 6 hrs by confocal microscopy; type: functional, cell-based; settings: Hs-578T
Outline: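 Cells were seeded on glass coverslips and left to attach for 24 h. They were then exposed to vehicle or 0.25 μg/ml compound for 6 h. For the last 30 min they were loaded with 100 nM TMRM in saline buffer with 15 mM glucose, and the probe was kept present during imaging. Mitochondrial polarization and morphology were imaged by fluorescence microscopy, and the TMRM fluorescence standard deviation was quantified. Four independent preparations, mean ± SEM.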

[22] = Cytotoxicity against human Hs578T cells assessed as decrease in live cells at 1 ug/ml for 24 to 48 hrs by flow cytometry; type: functional; settings: Hs-578T
Outline: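 Hs578T seeded at 2.5×10^4 cells/ml, exposed to 1 μg/ml or DMSO for 24 and 48 h. Cells trypsinized and resuspended in HEPES-buffered saline with 15 mM glucose. Stained 15 min at 37°C with 1 μM ethidium homodimer and 0.1 μM calcein-AM. Green (calcein) and red (ethidium homodimer) signals read by flow cytometry. Mean ± SEM, 6 experiments.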

Row | Compound | Ratio (Liver microsome [1]) | Activity (Hs-578T [2]) | Activity (Hs-578T [3]) | Activity (Hs-578T [4]) | inhibition (Hs-578T [5]) | Ratio (Liver microsome [6]) | Ratio (Liver microsome [7]) | Ratio (Liver microsome [8]) | Activity (Liver microsome [9]) | Activity (Hs-578T [10]) | inhibition [11] | Activity (Liver microsome [12]) | Activity (Liver microsome [13]) | Cytotoxicity (active/inactive call) (MDA-MB-231) | Ratio (Liver microsome [14]) | Activity (Liver microsome [15]) | Activity (Hs-578T [16]) | Activity (Liver microsome [17]) | Activity [18] | Ratio (Liver microsome [19]) | other results
1 | C=C(C)[C@@H]1CC[C@]2(COC(=O)CC[n+]3ccc(N(C)C)cc3)CC[C@]3(C)[C@H](CC[C@@H]4[C@@]5(C)CC[C@H](OC(=O)CC[n+]6ccc(N(C)C)cc6)C(C)(C)[C@@H]5CC[C@]43C)[C@@H]12.[Cl-].[Cl-] | 4.3 | Active | inactive | Active | Active | 1.8 | 4.3 | 1.7 | 25.3 nmol/min | inactive | Active | 112 nmol/min | 116 nmol/min | Active | 1.8 | 25.7 nmol/min | Active | 121 nmol/min | inactive | 1.8 | 
2 | C=C(C)[C@@H]1CC[C@]2(COC(=O)C[n+]3ccc(N(C)C)cc3)CC[C@]3(C)[C@H](CC[C@@H]4[C@@]5(C)CC[C@H](OC(=O)C[n+]6ccc(N(C)C)cc6)C(C)(C)[C@@H]5CC[C@]43C)[C@@H]12.[Cl-].[Cl-] | 4.1 | Active | inactive | Active | Active | 2.4 | 4 | 2.4 | 34.5 nmol/min | inactive | Active | 131 nmol/min | 141 nmol/min | Active | 2.2 | 34.8 nmol/min | Active | 136 nmol/min | Dose-dependent effect | 2.3 | fold change (FC) (Liver microsome [20]): 5; Activity [21]: Active; inhibition at 1 µg/mL [22]: 10%
3 | C=C(C)[C@@H]1CC[C@]2(COC(=O)C[N+](C)(C)C(C)C)CC[C@]3(C)[C@H](CC[C@@H]4[C@@]5(C)CC[C@H](OC(=O)C[N+](C)(C)C(C)C)C(C)(C)[C@@H]5CC[C@]43C)[C@@H]12.[Cl-].[Cl-] | 4 | Active | inactive | Active | Active | 3 | 4.2 | 3.1 | 28.6 nmol/min | inactive | Active | 107 nmol/min | 116 nmol/min | Active | 2.9 | 28.7 nmol/min | Active | 121 nmol/min | Dose-dependent effect | 2.9 | fold change (FC) (Liver microsome [20]): 5; Activity [21]: Active; inhibition at 1 µg/mL [22]: 10%
4 | C=C(C)[C@@H]1CC[C@]2(COC(=O)C(CC)[n+]3ccc(N(C)C)cc3)CC[C@]3(C)[C@H](CC[C@@H]4[C@@]5(C)CC[C@H](OC(=O)C(CC)[n+]6ccc(N(C)C)cc6)C(C)(C)[C@@H]5CC[C@]43C)[C@@H]12 (stereo partly drawn) | 3 | Active | inactive | Active |  | 1.6 | 3.2 | 1.6 | 23.7 nmol/min | inactive | Active | 119 nmol/min | 125 nmol/min | Active | 1.6 | 21.5 nmol/min | Active | 132 nmol/min | Dose-dependent effect | 1.6 | fold change (FC) (Liver microsome [20]): 5; Activity [21]: Active; inhibition at 1 µg/mL [22]: 10%
